Screening results (PubChem BioAssay)
Compounds with a hit are over-represented: about 1.5% of the library has one in this group of screens.
TbMetRS inhib – blocks T. brucei methionyl-tRNA synthetase activity; purified T. brucei MetRS, ATP depletion, Kinase-Glo luminescence; AID 624268; inhibition, % at 11.9 µM; 0.4% of 360,000 active;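 active = inhibition above a per-plate cutoff of the control wells' mean inhibition plus 3 SD, cut at about 5.5% in these data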
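technique = Kinase-Glo luminescence, ATP depletion format | system = purified MetRS (methionyl-tRNA synthetase) enzyme from Trypanosoma brucei | timing = 15 min preincubation, 2 h reaction, all 25 °C | evaluation = percent inhibition versus plate control medians | dosing = single dose, 11.9 µM final nominal, 0.9% final DMSO | also added = substrates ATP, L-methionine and bulk Escherichia coli tRNA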
MsrA act – activators of bovine methionine sulfoxide reductase A; AID 602163; activation, % at 10.6 µM; purified bovine MsrA, absorbance read-out; 0.3% of 360,000 active; in the data active = activation above about 7.5%
procasp7 counter – counter-screen: procaspase-7 (human) activation; activation, % at 8.5 µM; recombinant procaspase-7, Ac-DEVD-pNA absorbance 405 nm; D23A/D198A/D206A triple mutant, cannot self-cleave; scale: DMSO 0, 5 µM enzyme 100; P55210; 0.093% of 330,000 active;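 active = percent activation above the screen-wide mean plus 3 SD, cut at about 25% in these data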
Target sequence (P55210 whole entry D23A/D198A/D206A): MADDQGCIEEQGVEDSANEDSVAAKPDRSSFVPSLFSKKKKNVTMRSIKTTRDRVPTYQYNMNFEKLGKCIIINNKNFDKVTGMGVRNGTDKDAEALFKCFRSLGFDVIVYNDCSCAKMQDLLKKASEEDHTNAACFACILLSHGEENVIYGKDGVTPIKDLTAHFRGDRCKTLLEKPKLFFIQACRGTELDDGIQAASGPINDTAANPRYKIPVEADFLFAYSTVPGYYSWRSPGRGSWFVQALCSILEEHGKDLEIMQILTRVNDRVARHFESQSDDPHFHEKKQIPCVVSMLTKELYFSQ
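Assay system – Uncleavable procaspase-7 mutant enzyme · Quantity – 2 µM procaspase-7 mutant as dispensed · Times – 1 h preincubation, 2 h reaction · Dosing – single nominal 8.5 µM compound dose, 0.8% DMSO final · Buffer or medium – Zinc-free 50 mM HEPES buffer, pH 7.4, with NaCl and Triton X-100 · Detection – Epi-absorbance of released pNA at 405 nm, two timepoints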
procasp3 activ – activators of human procaspase-3 | recombinant procaspase-3 D3A, Ac-DEVD-pNA absorbance 405 nm | activation, % at 8.5 µM | 0.11% of 330,000 active | AID 463141;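 active = activation above the mean of all tested compounds plus 3 SD, cut at about 21% in these data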
Target sequence (P42574 whole entry D9A/D28A/D175A): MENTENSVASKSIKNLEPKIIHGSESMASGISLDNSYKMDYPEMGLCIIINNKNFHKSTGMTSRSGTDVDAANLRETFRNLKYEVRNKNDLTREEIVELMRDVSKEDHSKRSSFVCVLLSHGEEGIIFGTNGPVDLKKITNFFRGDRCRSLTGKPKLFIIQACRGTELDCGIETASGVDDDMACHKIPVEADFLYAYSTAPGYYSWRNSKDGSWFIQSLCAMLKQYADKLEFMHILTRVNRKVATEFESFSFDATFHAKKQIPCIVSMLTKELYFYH
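Assay system: Procaspase-3 D3A mutant, all three cleavage aspartates alanine. Buffer or medium: Zinc-free HEPES saline buffer with Triton X-100. Times: 1 h compound preincubation, 2 h substrate hydrolysis at 25 °C. Measured by: 405 nm absorbance of p-nitroaniline, reads at 0 and 120 min. Read-out basis: percent activation relative to control range. Replicates: singlicate.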
MsrA inh – inhibitors of bovine MsrA. 0.75% of 360,000 active. purified bovine MsrA, absorbance read-out. AID 651718. inhibition, % at 15.5 µM; in the data active = inhibition above about 4.5%
TbMetRS confirm – confirmation of Trypanosoma brucei MetRS inhibitors; shares compounds with TbMetRS inhib; AID 624412; T. brucei MetRS enzyme, luminescence (ATP depletion); inhibition, % at 11.9 µM; 93% of 1,400 active; in the data active = inhibition above about 7%
Jurkat tox – counter-screen for T. brucei MetRS inhibitors: Jurkat cell cytotoxicity | shares compounds with TbMetRS inhib | Jurkat cells viability, ATP luminescence | inhibition, % at 8.3 µM | 12% of 1,400 active | AID 624413; in the data active = inhibition above about 15%
TbMetRS FP orth – T. brucei MetRS inhibition, orthogonal assay | 44% of 1,400 active | shares compounds with TbMetRS inhib | purified T. brucei MetRS, fluorescence polarization | inhibition, % at 11.9 µM; in the data active = inhibition above about 17%
A number is an active result; n = inactive; x = no result given.

SMILES | TbMetRS inhib | MsrA act | procasp7 counter | procasp3 activ | MsrA inh | TbMetRS confirm | Jurkat tox | TbMetRS FP orth
C/C(=N/NC(=O)c1ccncc1)c1ccccc1 | n | n | n | n | n | x | x | x
O=C(NCc1nc2ccccc2[nH]1)C1=C[C@H](C2CC2)C[C@H](OCc2ccc(CO)cc2)O1 | 50 | n | n | n | n | 83 | n | 56
Cc1ccccc1-c1cccc2[nH]c3c(c12)CCN1C(=O)[C@H]2[C@H](C)ON(C)[C@H]2C[C@@H]31 | x | x | x | x | n | x | x | x
CCOC(=O)C1=CCN(S(=O)(=O)c2ccc(Cl)cc2)C1c1cccc(Cl)c1 (centres undefined) | x | x | x | x | n | x | x | x
COc1ccc(-c2noc([C@@H]3O[C@H](CO)[C@H](O)[C@H](O)[C@H]3O)n2)cc1OC | 7.5 | n | x | x | n | n | n | n
O=C1N[C@@H](Cc2ccccc2)C(=O)N2[C@H]1CSCCS2(=O)=O | x | x | x | x | n | x | x | x
NC(=NCc1ccccc1)NN=Cc1ccnc2ccccc12 | 7.1 | n | x | x | n | 10 | n | n
O=C1c2c(-c3ccc(Br)cc3)noc2CCN1Cc1cn(Cc2cccnc2)nn1 | n | x | x | x | n | x | x | x
CCOC(=O)N1CCC(Nc2c(-c3ccccc3)c(=O)c2=O)CC1 | n | n | n | n | n | x | x | x
O=C(NCc1nc2ccccc2[nH]1)C1=C[C@@H](c2csc3ccccc23)C[C@@H](OCc2ccc(CO)cc2)O1 | 41.4 | n | n | n | n | 82.3 | n | 49.9
C[C@H](O)[C@@H]1CN2CCc3c([nH]c4c(-c5ccccc5)cccc34)[C@@H]2C[C@@H]1N(C)C(=O)NC1CCCCC1 | x | x | x | x | n | x | x | x
COC(=O)[C@H](CCSC)NC(=O)Cn1cnc2c(SC)nc(N)nc21 | n | n | n | n | n | x | x | x
O=C(NCc1ccccc1)[C@H]1CCCN1C(=O)[C@H]1CCCN1C(=O)C1CCCCC1 | x | x | x | x | n | x | x | x
Cc1ccc(NC(=O)c2ccc(-n3cncn3)c([N+](=O)[O-])c2)cc1F | 13.0 | n | n | n | n | 56.3 | n | 24.8
COC(=O)[C@]12C[C@H](CC(=O)N3CCC(c4ccccc4)CC3)C(=O)N(CCC3=CCCCC3)C1=C[C@H](C(C)(C)C)O[C@@H]2C | x | x | x | x | n | x | x | x
Cc1cc(-c2ccc(C(C)C)c(S(=O)(=O)N3CCN(c4ccccn4)CC3)c2)on1 | 8.0 | n | n | n | n | 12 | 51 | n
COc1ccc(CN(C(=O)c2ccc(-c3ccccc3)[nH]2)C(C(=O)NC(C)(C)C)c2ccncc2)cc1 (centres undefined) | 76.2 | n | n | n | n | 33.5 | n | n
O=C(NCC1COc2ccccc2O1)c1ccc(-n2cncn2)c([N+](=O)[O-])c1 (centres undefined) | 19 | n | n | n | n | 58 | n | 31
COc1ccc(N2CCN(C(=O)CCCCn3c(=O)[nH]c4ccsc4c3=O)CC2)cc1 | 6.7 | n | n | n | n | 13 | n | n
CCCCOCCCNC(=O)C[C@H]1C[C@@]2(C(=O)OC)C(=C[C@H](COCc3ccccc3)O[C@@H]2C)N(CCC2=CCCCC2)C1=O | x | x | x | x | n | x | x | x
O=C(NCc1nc2ccccc2[nH]1)c1cccc(S(=O)(=O)N2CCOCC2)c1 | 65 | n | n | n | n | 94 | n | 58
O=C(OCc1ccccc1)N1Cc2ccnnc2CC1c1ccccc1-c1ccc(C(F)(F)F)cc1 (centres undefined) | x | x | x | x | n | x | x | x
CCCCc1c(-c2ccccc2OC)ncn1Cc1cccc(C)c1 | x | x | x | x | n | x | x | x
Clc1ccc(CN2CCC(c3nc4ccc(Cl)cc4[nH]3)CC2)cc1 | 8.4 | n | n | n | n | 16.6 | 21.1 | n
O=C(O)[C@H]1CCCN1C(=O)c1ccccc1N1C(=O)[C@@H]2Cc3c([nH]c4ccccc34)C(c3cccc(Cl)c3)N2C1=O (some centres undefined) | 8.3 | n | n | n | n | 18 | n | n
SMILES | TbMetRS inhib | MsrA act | procasp7 counter | procasp3 activ | MsrA inh | TbMetRS confirm | Jurkat tox | TbMetRS FP orth
O=C(CSc1nnc(Nc2ccccc2)s1)NC1CCS(=O)(=O)C1 (centres undefined) | 9.4 | n | n | n | n | 27 | n | n
Nc1c(NC(=O)CC[n+]2ccccc2)cccc1[N+](=O)[O-] | 11 | n | n | n | n | 18 | n | n
CCCCN1C(C(=O)Nc2cc(C)on2)=C(O)c2ccccc2S1(=O)=O | n | n | n | n | n | x | x | x
CC1CCC(NC(=O)c2ccc(-n3cncn3)c([N+](=O)[O-])c2)CC1 (centres undefined) | 12 | n | n | n | n | 52 | n | 24
NC(=O)c1ncn([C@@H]2O[C@H](C(=O)Nc3ccc(C(=O)N4CCCCC4)cc3)[C@@H](O)[C@H]2O)n1 | x | x | x | x | n | x | x | x
CN1C(=O)[C@@]2(O[C@H]3[C@H]4C=C[C@@H]([C@H]5C(=O)N(Cc6ccccc6)C(=O)[C@@H]45)N3C3=C2C(=O)CC3)c2ccccc21 | x | x | x | x | n | x | x | x
C/C(=N/Nc1nc(C)cc(C)n1)c1ccc(Br)cc1 | n | n | n | n | n | x | x | x
OC(c1cc(F)cc(Cl)c1)c1ncc(-c2cccc(C(F)(F)F)c2)[nH]1 (centres undefined) | 16 | n | x | x | n | 45 | n | 31
Cc1cccc(C)c1Nc1nnc(SCC(=O)NC2CCS(=O)(=O)C2)s1 (centres undefined) | n | n | n | n | n | x | x | x
Cc1ccnc(NS(=O)(=O)c2ccc(NC(=O)/C=C/c3ccccc3)cc2)n1 | n | n | n | n | n | x | x | x
CCn1c2c(n(C(C)=O)c1=O)C=C(C(=O)N1CCCC1)C(C)C(c1ccccc1)=C2 (centres undefined) | x | x | x | x | n | x | x | x
O=C(Nc1nc2ccccc2[nH]1)c1cccc(S(=O)(=O)N2CCOCC2)c1 | n | n | n | n | n | x | x | x
O=C1CN(C(=O)/C=C/c2ccc(Cl)cc2Cl)CCN1 | n | n | n | n | n | x | x | x
O=C(NCc1cccc(Cl)c1)c1cccc(S(=O)(=O)N2CCCC2)c1 | 13 | n | n | n | n | 43 | n | 26
Cn1c(=O)c2ccccc2n(C)c1=O | x | x | x | x | n | x | x | x
O=C(NCc1nc2ccccc2[nH]1)C1=C[C@@H](C2CC2)C[C@@H](OCc2ccc(CO)cc2)O1 | 81 | n | n | n | n | 99 | n | 87
